Results published in ChEMBL document CHEMBL3272316, “Oxime ether derivatives, a new class of nonsteroidal antiinflammatory compounds” (J Med Chem, 1977).

Species: Rattus norvegicus
Test: Toxicity in rat assessed as effect on emptying rate of stomach
Format: organism-based
Conditions: in vivo

In the case of `C/C(=N\OCC(=O)OCCN(C)C)c1ccc(Cl)cc1` [CLOXIMATE], the Activity is reported as “Non-toxic”.

Species: Canis familiaris
Test: Toxicity in dog assessed as effect on emptying rate of stomach
Format: organism-based, Canis lupus familiaris
Conditions: in vivo

For `C/C(=N\OCC(=O)OCCN(C)C)c1ccc(Cl)cc1` [CLOXIMATE], the Activity was “Non-toxic”.

Tested on: Rattus norvegicus
Test: Antiinflammatory activity in po dosed rat assessed as inhibition of carrageenan-induced paw edema compound administered 1 hr prior challenge measured 3 hrs post challenge
Format: functional
Conditions: not given
In short: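 Rats of 180-220 g received oral doses in a series, in 1% tragacanth vehicle, 1 h before intraplantar injection of 0.05 mL of 1% carrageenan. Paw edema was measured at 3 h. ED50 (mg/kg) was derived graphically from the dose-inhibition curve, with 95% confidence limits by Finney's method for some compounds. Amines were tested as hydrochlorides.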

`C/C(=N\OCCOC(=O)C(C)(C)C)c1ccc(Cl)cc1` and `CC(=O)OCCO/N=C(\C)c1ccc(Cl)cc1` are within 1.5-fold of each other in ED50: 38 mg/kg for the first, 43 mg/kg for the second.

Going from `CNCCOC(=O)CO/N=C(\C)c1ccc(Cl)cc1.Cl` to `CCCOC(=O)CO/N=C(\C)c1ccc(Cl)cc1`, the ED50 falls from 26 mg/kg to 14 mg/kg (1.9-fold).

Going from `C/C(=C\CC(=O)O)c1ccc(Cl)cc1` to `C/C(=N\NCC(=O)O)c1ccc(Cl)cc1`, the ED50 falls from 70 mg/kg to 22 mg/kg (3.2-fold).

`C/C(=N\OC(C)(C)C(=O)O)c1ccc(Cl)cc1` and `C/C(=N\OC(C)C(=O)O)c1ccc(Cl)cc1` (configuration not stated) are within 1.5-fold of each other in ED50: 42 mg/kg for the first, 55 mg/kg for the second.

Compared with `COC(=O)CO/N=C(\C)c1ccc(Br)cc1`, `COC(=O)CO/N=C(\C)c1ccc(Cl)cc1` is 1.7-fold higher in ED50: 14 mg/kg for the first, 24 mg/kg for the second.

First: C/C(=N\OCCCCCC(=O)O)c1ccc(Cl)cc1
Second: C/C(=N\OCCCC(=O)O)c1ccc(Cl)cc1
The ED50 of the first is 1.6-fold higher: 92 mg/kg for the first, 58 mg/kg for the second.

Going from `C/C(=N\OCC(=O)OCCCCCCN(C)C)c1ccc(Cl)cc1` to `C/C(=N\OCC(=O)OCCN(C)C)c1ccc(Cl)cc1` [CLOXIMATE], the ED50 falls from 66 mg/kg to 34 mg/kg (1.9-fold).

Going from `C/C(=N\OCC(=O)O)c1ccc(F)cc1` to `C/C(=N\OCC(=O)O)c1ccc(Br)cc1`, the ED50 falls from 85 mg/kg to 27 mg/kg (3.1-fold).

Going from `OCCO/N=C/c1ccc(Cl)cc1` to `O=C(O)CO/N=C/c1ccc(Cl)cc1`, the ED50 falls from 90 mg/kg to 45 mg/kg (2-fold).

Going from `C/C(=N\OCC(N)=O)c1ccc(Br)cc1` to `C/C(=N\OCC(N)=O)c1ccc(Cl)cc1`, the ED50 falls from 62 mg/kg to 24 mg/kg (2.6-fold).

Going from `CC(C)Cc1ccc(CC(=O)O)cc1` [IBUFENAC] to `CC(C)Cc1ccc(C(C)C(=O)O)cc1` (configuration not stated) [IBUPROFEN], the ED50 falls from 98 mg/kg to 25 mg/kg (3.9-fold).

Compared with `C/C(=N\OCC(=O)OCCN(C)C)c1ccc(Cl)c(Cl)c1`, `C/C(=N\OCC(=O)OCCN(C)C)c1ccc(Br)cc1` is 1.7-fold lower in ED50: 80 mg/kg for the first, 47 mg/kg for the second.

Compared with `CCOC(=O)CO/N=C(\C)c1ccc(Cl)cc1`, `C/C(=N\OCC(=O)OC(C)C)c1ccc(Cl)cc1` is 1.6-fold higher in ED50: 32 mg/kg for the first, 50 mg/kg for the second.

`C/C(=N\OCC(N)=O)c1ccc(Cl)c(Cl)c1` and `C/C(=N\OCC(=O)O)c1ccc(Cl)c(Cl)c1` are within 1.5-fold of each other in ED50: 55 mg/kg for the first, 65 mg/kg for the second.

`C/C(=N\OCC(=O)OCCN1CCN(C)CC1)c1ccc(Cl)cc1.Cl` and `C/C(=N\OCC(=O)OCCN1CCOCC1)c1ccc(Cl)cc1.Cl` are within 1.5-fold of each other in ED50: 54 mg/kg for the first, 44 mg/kg for the second.

Going from `C/C(=N\OCCO)c1ccc(Cl)cc1` to `C/C(=N\OCCC(=O)O)c1ccc(Cl)cc1`, the ED50 rises from 29 mg/kg to 80 mg/kg (2.8-fold).

Compared with `O=C(O)CN/N=C/c1ccc(Cl)cc1`, `O=C(O)CO/N=C/c1ccc(Br)cc1` is 1.8-fold higher in ED50: 25 mg/kg for the first, 46 mg/kg for the second.

Going from `C/C(=N\OCCO)c1ccc(Cl)s1` to `C/C(=N\OCC(=O)O)c1ccc(Cl)s1`, the ED50 falls from 60 mg/kg to 34 mg/kg (1.8-fold).

Compared with `C/C(=N\OCC(=O)OCC(C)(C)N(C)C)c1ccc(Cl)cc1.Cl`, `C/C(=N\OCC(=O)N(C)C)c1ccc(Cl)cc1` is 4.4-fold higher in ED50: 27 mg/kg for the first, 120 mg/kg for the second.

`CCCCC1C(=O)N(c2ccccc2)N(c2ccccc2)C1=O` [PHENYLBUTAZONE] and `C/C(=N\OCC(=O)O)c1ccc(Cl)cc1` are within 1.5-fold of each other in ED50: 34 mg/kg for the first, 28 mg/kg for the second.

Going from `COC(=O)OCCO/N=C(\C)c1ccc(Cl)cc1` to `CNC(=O)CO/N=C(\C)c1ccc(Cl)cc1`, the ED50 rises from 33 mg/kg to 70 mg/kg (2.1-fold).

Compared with `C/C(=N\OCC(=O)OCCNC1CCCCC1)c1ccc(Cl)cc1.Cl`, `C/C(=N\OCC(=O)O)c1ccc(C(F)(F)F)cc1` is 4.6-fold higher in ED50: 26 mg/kg for the first, 120 mg/kg for the second.

For `C/C(=N\OCC(=O)O)c1ccc(Cl)cc1Cl`, the ED50 was 120 mg/kg.

Tested on: Mus musculus
Test: Neurotoxicity in ip dosed mouse
Format: toxicity, organism-based
Conditions: in vivo
In short: (§1)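 Mice were assessed by a modified Irwin observational method.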

Compound `C/C(=N\OCC(=O)OCCN(C)C)c1ccc(Cl)cc1` [CLOXIMATE] has an ED50 of over 320 mg/kg.

Tested on: not listed separately
Test: Toxicity in ip dosed mouse
Format: organism-based
Conditions: in vivo
In short: (§2)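 Mice; LD50 derived by Horn's method. Amine compounds were tested as hydrochloride salts, with one exception given as the free base.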

`C/C(=N\OCC(=O)OCCN(C)C)c1ccc(Cl)cc1` [CLOXIMATE] gave an LD50 of over 320 mg/kg.

Tested on: not listed separately
Test: Toxicity in po dosed mouse
Format: organism-based
Conditions: in vivo
In short: as §2

For `C/C(=N\OCC(=O)OCCN(C)C)c1ccc(Cl)cc1` [CLOXIMATE], the LD50 was over 1000 mg/kg.

Tested on: Mus musculus
Test: Neurotoxicity in po dosed mouse
Format: toxicity, organism-based
Conditions: in vivo
In short: as §1

With `C/C(=N\OCC(=O)OCCN(C)C)c1ccc(Cl)cc1` [CLOXIMATE] the ED50 was over 1000 mg/kg.

Species: Rattus norvegicus
Test: Toxicity in rat assessed as effects on gastrointestinal mucosa
Format: organism-based, Intestinal mucosa
Conditions: in vivo

In the case of `C/C(=N\OCC(=O)OCCN(C)C)c1ccc(Cl)cc1` [CLOXIMATE], the Activity is reported as “Non-toxic”.

Tested on: Rattus norvegicus
Test: Antiinflammatory activity in rat assessed as inhibition of carrageenan-induced paw edema at 50 mg/kg, po administered 1 hr prior challenge measured 3 hrs post challenge
Format: functional
Conditions: not given
In short: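 Rats of 180-220 g, four per group, were given 50 mg/kg orally in 1% tragacanth vehicle 1 h before intraplantar injection of 0.05 mL of 1% carrageenan. Hind-paw edema was measured 3 h after injection and reported as percent inhibition (Winter method).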

`C/C(=N\OCC(=O)O)c1ccccc1` and `C/C(=N\OCC(N)=O)c1ccccc1` cannot be ordered by inhibition in vivo at 50 mg/kg: under 20% for the first, under 20% for the second.

`C/C(=N\OCC(=O)O)c1c[nH]c2ccccc12` and `C/C(=N\OCC(=O)O)c1ccccc1Cl` cannot be ordered by inhibition in vivo at 50 mg/kg: under 20% for the first, under 20% for the second.

`O=C(O)CON=C1CCCCC1` and `C/C(=N\OCC(=O)O)c1ccc(CC2CCCCC2)cc1` cannot be ordered by inhibition in vivo at 50 mg/kg: under 20% for the first, under 20% for the second.

`C/C(=N\OCC(=O)O)c1ccc(S(C)(=O)=O)cc1` and `C/C(=N\OCC(=O)O)c1ccc(C)cc1` are the same in inhibition in vivo at 50 mg/kg: 20% for the first, 20% for the second.

`C/C(=N/OCC(=O)O)c1ccc(Cl)s1` and `C/C(=N/OCCO)c1ccc(Cl)s1` cannot be ordered by inhibition in vivo at 50 mg/kg: under 20% for the first, under 20% for the second.

`C/C(=N\OCC(=O)O)c1ccc(C(C)(C)C)cc1` and `C/C(=N\OCC(=O)O)c1ccc(N(C)C)cc1` cannot be ordered by inhibition in vivo at 50 mg/kg: under 20% for the first, under 20% for the second.

`CC(C)=NOCC(=O)O` and `C/C(=N\OCC(=O)O)c1ccc(Cl)c(C)c1` are the same in inhibition in vivo at 50 mg/kg: 20% for the first, 20% for the second.

First: O=C(O)CO/N=C1\CCc2cc(Cl)ccc21
Second: C/C(=N\OCC(=O)O)c1cccc(Cl)c1
The inhibition in vivo at 50 mg/kg of the first is lower: under 20% for the first, 20% for the second.

`O=C(O)CO/N=C/c1ccccc1Cl` and `O=C(O)CO/N=C/c1cccc2ccccc12` cannot be ordered by inhibition in vivo at 50 mg/kg: under 20% for the first, under 20% for the second.

`C/C(=N\OCC(=O)O)c1ccccc1C(=O)O` and `C/C(=N\OCC(=O)O)c1ccccc1O` cannot be ordered by inhibition in vivo at 50 mg/kg: under 20% for the first, under 20% for the second.

`O=C(O)CO/N=C\c1ccc(Cl)s1` and `O=C(O)CO/N=C/c1ccc([N+](=O)[O-])cc1` cannot be ordered by inhibition in vivo at 50 mg/kg: under 20% for the first, under 20% for the second.

`C/C(=N\NCC(=O)O)c1ccc(C2CCCCC2)c(Cl)c1` and `C/C(=N\OCC(=O)O)c1ccc(C2CCCCC2)c(Cl)c1` cannot be ordered by inhibition in vivo at 50 mg/kg: under 20% for the first, under 20% for the second.

`O=C(O)C#Cc1ccc(Cl)cc1` and `C/C(=C\CCC(=O)O)c1ccc(Cl)cc1` cannot be ordered by inhibition in vivo at 50 mg/kg: under 20% for the first, under 20% for the second.

`C/C(=N\OCC(=O)OCCN(C)C)c1ccc(F)cc1` and `C/C(=N\OCC(N)=O)c1ccc(F)cc1` are the same in inhibition in vivo at 50 mg/kg: 20% for the first, 20% for the second.

`C/C(=N\OCCCCO)c1ccc(Cl)cc1` and `C/C(=N\OCC(C)O)c1ccc(Cl)cc1` (configuration not stated) cannot be ordered by inhibition in vivo at 50 mg/kg: under 20% for the first, under 20% for the second.

First: C/C(=N\OCC(=O)O)c1ccc(C#N)cc1
Second: C/C(=N\OCC(=O)O)c1ccc(N)cc1
The inhibition in vivo at 50 mg/kg of the first is lower: under 20% for the first, 20% for the second.

`C/C(=N\OCC(=O)O)c1ccc([N+](=O)[O-])cc1` and `C/C(=N\OCC(=O)O)c1ccc(O)cc1` cannot be ordered by inhibition in vivo at 50 mg/kg: under 20% for the first, under 20% for the second.

`CC(=O)Nc1ccc(/C(C)=N/OCC(=O)O)cc1` and `CSc1ccc(/C(C)=N/OCC(=O)O)cc1` cannot be ordered by inhibition in vivo at 50 mg/kg: under 20% for the first, under 20% for the second.

`CCCCC/C(=N\OCC(=O)O)c1ccc(Cl)cc1` and `CC/C(=N\OCC(=O)O)c1ccc(Cl)cc1` cannot be ordered by inhibition in vivo at 50 mg/kg: under 20% for the first, under 20% for the second.

First: C/C(=N\OCC(=O)O)c1cccc2ccccc12
Second: COc1ccc(/C(C)=N/OCC(=O)O)cc1
The inhibition in vivo at 50 mg/kg of the first is higher: 20% for the first, under 20% for the second.

`OCCO/N=C\c1ccc(Cl)cc1` and `CN(C)c1ccc(/C=N/OCC(=O)O)cc1` cannot be ordered by inhibition in vivo at 50 mg/kg: under 20% for the first, under 20% for the second.

Compared with `C/C(=N\OCC(=O)O)c1ccc(F)c(N)c1`, `C/C(=N\OCC(=O)O)c1ccc(C2CC2)cc1` is lower in inhibition in vivo at 50 mg/kg: 20% for the first, under 20% for the second.

Species: Canis familiaris
Test: Toxicity in dog assessed as effects on gastrointestinal mucosa
Format: organism-based, Canis lupus familiaris, Intestinal mucosa
Conditions: in vivo

For `C/C(=N\OCC(=O)OCCN(C)C)c1ccc(Cl)cc1` [CLOXIMATE], the Activity was “Non-toxic”.
